Test results from ChEMBL document CHEMBL1770090, “Synthesis, antimicrobial, antioxidant, anti-hemolytic and cytotoxic evaluation of new imidazole-based heterocycles” (Eur J Med Chem, 2011).
Converted amounts (≈) assume the structure as drawn.

Key:
Bacillus subtilis [1] = assay: Antimicrobial activity against Bacillus subtilis ATCC 6633 after 24 hrs by agar well diffusion method; type: functional
Summary of the method: (§1)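 Agar well diffusion. Inocula of 100 µL: bacteria 1 × 10^8 CFU/mL on nutrient agar, yeast 1 × 10^6 CFU/mL on Sabouraud dextrose agar, fungi 1 × 10^4 spore/mL on potato dextrose agar. 10 mm wells received 100 µL of compound at 100 mg/mL in DMSO. Bacteria incubated 24 h at 37 °C, fungi 48 h at 28 °C. Controls were DMSO, ciprofloxacin 50 µg/mL and ketoconazole 50 µg/mL. Inhibition zone diameter in mm, scored N.A. to ++++, average of triplicates.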

Priestia megaterium = assay: Antimicrobial activity against Bacillus megaterium ATCC 9885 after 24 hrs by agar well diffusion method; type: functional; summary of the method: as §1
Staphylococcus aureus [2] = assay: Antimicrobial activity against Staphylococcus aureus ATCC 29213 after 24 hrs by agar well diffusion method; type: functional; summary of the method: as §1
Klebsiella pneumoniae = assay: Antimicrobial activity against Klebsiella pneumoniae ATCC 13883 after 24 hrs by agar well diffusion method; type: functional; summary of the method: as §1
Pseudomonas aeruginosa = assay: Antimicrobial activity against Pseudomonas aeruginosa ATCC 27953 after 24 hrs by agar well diffusion method; type: functional; summary of the method: as §1
Escherichia coli = assay: Antimicrobial activity against Escherichia coli ATCC 25922 after 24 hrs by agar well diffusion method; type: functional; summary of the method: as §1
Candida albicans = assay: Antimicrobial activity against Candida albicans NRRL Y-477 after 48 hrs by agar well diffusion method; type: functional; summary of the method: as §1
Aspergillus niger = assay: Antimicrobial activity against Aspergillus niger after 48 hrs by agar well diffusion method; type: functional; summary of the method: as §1
[3] = Antioxidant activity assessed as ABTS radical scavenging activity at 2 mM; type: functional
Summary of the method: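 ABTS (60 µM, 2 mL) was oxidized with MnO2 (25 mg/mL, 3 mL) in 0.1 M phosphate buffer pH 7, then centrifuged and filtered, with A734 adjusted to about 0.5. 50 µL of 2 mM compound in MeOH/phosphate buffer (1:1) was added. Colour loss expressed as % inhibition. L-ascorbic acid was the standard; blank and negative controls used MeOH/buffer.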

[4] = Antioxidant activity in rat erythrocytes assessed as inhibition of peroxyl radicals-induced hemolysis at 2 mM after 2 hrs; type: functional; conditions: Erythrocyte, read-out: INH
Summary of the method: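 Rat blood from cardiac puncture, heparinized. Erythrocytes were washed three times in 0.15 M NaCl. A 10% suspension in PBS pH 7.4 was mixed with an equal volume of 200 mM AAPH in PBS containing sample, then shaken at 37 °C for 2 h. Mixture diluted with 8 volumes of PBS and centrifuged; supernatant A540 compared with a water-lysed sample for complete hemolysis. L-ascorbic acid was the positive control. Mean ± SD.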

[5] = Cytotoxicity against mouse EAC cells assessed as cell viability using trypan blue staining after 2 hrs by hemocytometer analysis; type: functional, cell-based; conditions: Ehrlich
Bacillus subtilis [6] = assay: Antimicrobial activity against Bacillus subtilis ATCC 6633 after 24 hrs by two fold serial dilution technique; type: functional; conditions: ATCC 6633, 24 h
Summary of the method: (§2)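 Tested only compounds giving inhibition zones ≥ 16 mm, by two-fold serial dilution in nutrient broth. Final concentrations were […], 175, 87.5, 43.8 and 21.9 µg/mL. Each 5 mL tube received 0.1 mL inoculum of about 1 × 10^8 CFU/mL and was incubated 24 h at 37 °C. MIC was the lowest concentration with no growth.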

Staphylococcus aureus [7] = assay: Antimicrobial activity against Staphylococcus aureus ATCC 29213 after 24 hrs by two fold serial dilution technique; type: functional; conditions: ATCC 29213, 24 h; summary of the method: as §2

| Compound | diameter of the inhibition zone (DIZ) (Bacillus subtilis [1]) | diameter of the inhibition zone (DIZ) (Priestia megaterium) | diameter of the inhibition zone (DIZ) (Staphylococcus aureus [2]) | diameter of the inhibition zone (DIZ) (Klebsiella pneumoniae) | diameter of the inhibition zone (DIZ) (Pseudomonas aeruginosa) | diameter of the inhibition zone (DIZ) (Escherichia coli) | diameter of the inhibition zone (DIZ) (Candida albicans) | diameter of the inhibition zone (DIZ) (Aspergillus niger) | inhibition [3] [%] | percent hemolysis at 2000 µM [4] [%] | IC50 [5] [µg/mL] | MIC (Bacillus subtilis [6]) [µg/mL] | MIC (Staphylococcus aureus [7]) [µg/mL] |
| --- | --- | --- | --- | --- | --- | --- | --- | --- | --- | --- | --- | --- | --- |
| C/C(=N\N=C1\NC(=O)/C(=C/c2ccc(F)cc2)S1)c1nc(-c2ccccc2)[nH]c1C | <=4 mm | <=4 mm | <=4 mm | <=4 mm | <=4 mm | <=4 mm | <=4 mm | <=4 mm | 79.2 | 1.4 | 14.5 (≈ 34.6 µM) |  |  |
| C/C(=N\NC(=O)CC#N)c1nc(-c2ccccc2)[nH]c1C | <=4 mm | <=4 mm | <=4 mm | <=4 mm | <=4 mm | <=4 mm | <=4 mm | <=4 mm | 48.2 | 3.65 | 125 (≈ 445 µM) |  |  |
| C/C(=N\N=C1\N=C(c2cc3ccccc3oc2=O)CS1)c1nc(-c2ccccc2)[nH]c1C | <=4 mm | <=4 mm | <=4 mm | <=4 mm | <=4 mm | <=4 mm | <=4 mm | <=4 mm | 61.6 | 2.5 | 125 (≈ 283 µM) |  |  |
| CC(=O)N1CCN(c2ccc(OCC3COC(Cn4ccnc4)(c4ccc(Cl)cc4Cl)O3)cc2)CC1 (stereo not drawn) [KETOCONAZOLE] | <=4 mm | <=4 mm | <=4 mm | <=4 mm | <=4 mm | <=4 mm | >=21 mm | >=21 mm |  |  |  |  |  |
| C/C(=N\NC(N)=S)c1nc(-c2ccccc2)[nH]c1C | 16 mm | 10 mm | 5 mm | 10 mm | <=4 mm | <=4 mm | <=4 mm | <=4 mm | 60.2 | 2.45 | 4.18 (≈ 15.3 µM) | 87.5 (≈ 320 µM) |  |
| C/C(=N\NC(=O)/C(C#N)=C\c1cn(-c2ccccc2)nc1-c1cc2ccccc2o1)c1nc(-c2ccccc2)[nH]c1C | <=4 mm | <=4 mm | <=4 mm | <=4 mm | <=4 mm | <=4 mm | <=4 mm | <=4 mm | 34.6 | 5.55 | 125 (≈ 227 µM) |  |  |
| C/C(=N\N=C1\N=C(c2ccccc2)CS1)c1nc(-c2ccccc2)[nH]c1C | 16 mm | <=4 mm | 16 mm | 10 mm | 10 mm | 10 mm | <=4 mm | <=4 mm | 79.3 | 2.75 | 19.5 (≈ 52.2 µM) | 43.8 (≈ 117 µM) | 29.1 (≈ 77.9 µM) |
| C/C(=N\N=C1\NC(=O)/C(=C/c2cn(-c3ccccc3)nc2-c2cccs2)S1)c1nc(-c2ccccc2)[nH]c1C | <=4 mm | <=4 mm | <=4 mm | <=4 mm | <=4 mm | <=4 mm | <=4 mm | <=4 mm | 76.2 | 3.45 | 8.25 (≈ 15 µM) |  |  |
| C/C(=N\N=C1\N=C2N=c3ccccc3=NC2S1)c1nc(-c2ccccc2)[nH]c1C (stereo not drawn) | <=4 mm | <=4 mm | <=4 mm | <=4 mm | <=4 mm | <=4 mm | <=4 mm | <=4 mm | 37.4 | 1.1 | 4.25 (≈ 10.6 µM) |  |  |
| C/C(=N\NC(=O)/C(C#N)=C\c1cn(-c2ccccc2)nc1-c1cccs1)c1nc(-c2ccccc2)[nH]c1C | <=4 mm | <=4 mm | <=4 mm | <=4 mm | <=4 mm | <=4 mm | <=4 mm | <=4 mm | 34.6 | 5.55 | 125 (≈ 242 µM) |  |  |
| C/C(=N/NC(=O)c1cc2ccc(O)cc2oc1=N)c1nc(-c2ccccc2)[nH]c1C | <=4 mm | <=4 mm | <=4 mm | <=4 mm | <=4 mm | <=4 mm | <=4 mm | <=4 mm | 4.56 | 5.55 | 150 (≈ 375 µM) |  |  |
| CC1=NC(=N/N=C(\C)c2nc(-c3ccccc3)[nH]c2C)/S/C1=N\Nc1ccc(Cl)cc1 | <=4 mm | <=4 mm | <=4 mm | <=4 mm | <=4 mm | <=4 mm | <=4 mm | <=4 mm | 40.7 | 1.7 | 20.2 (≈ 45 µM) |  |  |
| C/C(=N\N=C1\NC(=O)/C(=C/c2cn(-c3ccccc3)nc2-c2cc3ccccc3o2)S1)c1nc(-c2ccccc2)[nH]c1C | <=4 mm | <=4 mm | <=4 mm | <=4 mm | <=4 mm | <=4 mm | <=4 mm | <=4 mm | 35.9 | 1.5 | 125 (≈ 215 µM) |  |  |
| O=c1[nH]cc(F)c(=O)[nH]1 [FLUOROURACIL] |  |  |  |  |  |  |  |  |  |  | 1.5 (≈ 11.5 µM) |  |  |
| C/C(=N\N=C1\N=C(c2cc3ccccc3o2)CS1)c1nc(-c2ccccc2)[nH]c1C | <=4 mm | <=4 mm | <=4 mm | <=4 mm | <=4 mm | <=4 mm | <=4 mm | <=4 mm | 39.9 | 1.9 | 21.5 (≈ 52 µM) |  |  |
| CC1=NC(=N/N=C(\C)c2nc(-c3ccccc3)[nH]c2C)/S/C1=N\Nc1ccccc1 | <=4 mm | <=4 mm | <=4 mm | <=4 mm | <=4 mm | <=4 mm | <=4 mm | <=4 mm | 44.4 | 6.4 | 20.2 (≈ 48.7 µM) |  |  |
| O=C1O[C@H]([C@@H](O)CO)C(O)=C1O [ASCORBIC ACID] |  |  |  |  |  |  |  |  | 88.6 | 0.85 |  |  |  |
